Assay results taken from ChEMBL document CHEMBL3232844, “Synthesis and structure activity relationships of schweinfurthin indoles” (2014).

Experiments:
Type in all cases: functional
HCC 2998 = experiment: Cytotoxicity against human HCC2998 cells
Summary of the method: (§1)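 Tested in a 60-cell-line human tumor panel screen; the read-out is growth inhibition, reported as GI50 for each cell line.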

SK-OV-3 = experiment: Cytotoxicity against human SKOV3 cells; summary of the method: as §1
M14 = experiment: Cytotoxicity against human M14 cells; summary of the method: as §1
A498 = experiment: Cytotoxicity against human A498 cells; summary of the method: as §1
LOX IMVI = experiment: Cytotoxicity against human LOXIMVI cells; summary of the method: as §1
[1] = Cytotoxicity against human UO31 cells
Summary of the method: (§2)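 Cell line run as part of the 60-cell-line screening panel; growth inhibition was reported as a GI50 for each line.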

[2] = Cytotoxicity against human OVCAR4 cells; summary of the method: as §1
[3] = Cytotoxicity against human UACC257 cells; summary of the method: as §2
CCRF-CEM = experiment: Cytotoxicity against human CCRF-CEM cells
CAKI-1 = experiment: Cytotoxicity against human Caki1 cells; summary of the method: as §1
SNB-19 = experiment: Cytotoxicity against human SNB19 cells; summary of the method: as §1
DU-145 = experiment: Cytotoxicity against human DU145 cells; summary of the method: as §1
MDA-MB-435 = experiment: Cytotoxicity against human MDA-MB-435 cells; summary of the method: as §1
SN12C = experiment: Cytotoxicity against human SN12C cells; summary of the method: as §1
TK-10 = experiment: Cytotoxicity against human TK10 cells; summary of the method: as §2
COLO 205 = experiment: Cytotoxicity against human COLO205 cells; summary of the method: as §1
MDA-MB-468 = experiment: Cytotoxicity against human MDA-MB-468 cells; summary of the method: as §1
786-0 = experiment: Cytotoxicity against human 786-0 cells; summary of the method: as §1
SF-268 = experiment: Cytotoxicity against human SF268 cells; summary of the method: as §1
SF-539 = experiment: Cytotoxicity against human SF539 cells; summary of the method: as §1
SK-MEL-2 = experiment: Cytotoxicity against human SK-MEL-2 cells; summary of the method: as §1
[4] = Cytotoxicity against human NCI-ADR-RES cells; summary of the method: as §1
SF-295 = experiment: Cytotoxicity against human SF295 cells; summary of the method: as §1
HOP-62 = experiment: Cytotoxicity against human HOP62 cells; summary of the method: as §1
BT-549 = experiment: Cytotoxicity against human BT549 cells; summary of the method: as §1
[5] = Cytotoxicity against human HCT15 cells; summary of the method: as §1
SNB-75 = experiment: Cytotoxicity against human SNB75 cells; summary of the method: as §2
[6] = Cytotoxicity against human OVCAR8 cells; summary of the method: as §1
NCI-H322M = experiment: Cytotoxicity against human NCI-H322M cells; summary of the method: as §1
[7] = Cytotoxicity against human UACC62 cells; summary of the method: as §2
KM12 = experiment: Cytotoxicity against human KM12 cells; summary of the method: as §1
NCI-H23 = experiment: Cytotoxicity against human NCI-H23 cells; summary of the method: as §1
MDA-MB-231 = experiment: Cytotoxicity against human MDA-MB-231 cells; summary of the method: as §1
NCI-H226 = experiment: Cytotoxicity against human NCI-H226 cells; summary of the method: as §1
K562 = experiment: Cytotoxicity against human K562 cells; summary of the method: as §1
ACHN = experiment: Cytotoxicity against human ACHN cells; summary of the method: as §1
SR = experiment: Cytotoxicity against human SR cells; summary of the method: as §2
A549 = experiment: Cytotoxicity against human A549 cells; summary of the method: as §1
HCT-116 = experiment: Cytotoxicity against human HCT116 cells; summary of the method: as §1
HT-29 = experiment: Cytotoxicity against human HT-29 cells; summary of the method: as §1
HL-60(TB) = experiment: Cytotoxicity against human HL-60(TB) cells
Summary of the method: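 Tested within the NCI 60-cell-line screen, with GI50 as the read-out. Values are the average of two independent experiments. The lowest concentration tested was 10 nM.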

RXF 393 = experiment: Cytotoxicity against human RXF393 cells; summary of the method: as §1
IGROV-1 = experiment: Cytotoxicity against human IGROV1 cells; summary of the method: as §1
[8] = read-out: pLC50 (the source's name) (converted)

## CC1(C)[C@H](O)CC[C@@]2(C)Oc3c(O)cc(/C=C/c4cc(O)c5cc[nH]c5c4)cc3C[C@H]12
HCC 2998
  GI50: 3.16 µM
HCC 2998; [8]
  CC50: 39.8 µM
HCC 2998; read-out: pTGI (converted)
  TGI: 14.1 µM
SK-OV-3
  GI50: 1950 nM
  LC50: > 100 µM
SK-OV-3; read-out: pTGI (converted)
  TGI: 18.6 µM
M14
  GI50: 138 nM
M14; [8]
  CC50: 8.32 µM
M14; read-out: pTGI (converted)
  TGI: 646 nM
A498
  GI50: 427 nM
A498; [8]
  CC50: 46.8 µM
A498; read-out: pTGI (converted)
  TGI: 11.7 µM
LOX IMVI
  GI50: 178 nM
LOX IMVI; [8]
  CC50: 5.62 µM
LOX IMVI; read-out: pTGI (converted)
  TGI: 1580 nM
[1]; UO-31
  GI50: 209 nM
  LC50: > 100 µM
[1]; UO-31, read-out: pTGI (converted)
  TGI: 2000 nM
[2]; OVCAR-4
  GI50: 5.01 µM
[2]; OVCAR-4, read-out: pLC50 (the source's name) (converted)
  CC50: 91.2 µM
[2]; OVCAR-4, read-out: pTGI (converted)
  TGI: 42.7 µM
[3]; UACC-257
  GI50: 3.8 µM
[3]; UACC-257, read-out: pLC50 (the source's name) (converted)
  CC50: 66.1 µM
[3]; UACC-257, read-out: pTGI (converted)
  TGI: 16.2 µM
CCRF-CEM
  GI50: 219 nM
CCRF-CEM; [8]
  CC50: > 100 µM
CCRF-CEM; read-out: pTGI (converted)
  TGI: 14.1 µM
CAKI-1
  GI50: 120 nM
  LC50: 15.1 µM
CAKI-1; read-out: pTGI (converted)
  TGI: 676 nM
SNB-19
  GI50: 1120 nM
SNB-19; [8]
  CC50: > 100 µM
SNB-19; read-out: pTGI (converted)
  TGI: 26.9 µM
DU-145
  GI50: 912 nM
  LC50 (50% lethal concentration): 33.1 µM
DU-145; read-out: pTGI (converted)
  TGI: 6.46 µM
MDA-MB-435
  GI50: 661 nM
MDA-MB-435; [8]
  CC50: 51.3 µM
MDA-MB-435; read-out: pTGI (converted)
  TGI: 9.55 µM
SN12C
  GI50: 10.2 µM
  LC50: > 100 µM
SN12C; read-out: pTGI (converted)
  TGI: 63.1 µM
TK-10
  GI50: 3.55 µM
  LC50: > 100 µM
TK-10; read-out: pTGI (converted)
  TGI: 34.7 µM
COLO 205
  GI50: 2190 nM
COLO 205; [8]
  CC50: 11.7 µM
COLO 205; read-out: pTGI (converted)
  TGI: 4.79 µM
MDA-MB-468
  GI50: 1200 nM
  LC50: 36.3 µM
MDA-MB-468; read-out: pTGI (converted)
  TGI: 5.13 µM
786-0
  GI50: 45.7 nM
  LC50 (concentration killing 50% of cells): 12.9 µM
786-0; read-out: pTGI (converted)
  TGI: 1170 nM
SF-268
  GI50: 589 nM
SF-268; [8]
  CC50: 79.4 µM
SF-268; read-out: pTGI (converted)
  TGI: 26.3 µM
SF-539
  GI50: 20.4 nM
SF-539; [8]
  CC50: 6.17 µM
SF-539; read-out: pTGI (converted)
  TGI: 724 nM
SK-MEL-2
  GI50: 759 nM
SK-MEL-2; [8]
  CC50: 97.7 µM
SK-MEL-2; read-out: pTGI (converted)
  TGI: 21.4 µM
[4]
  GI50: 3.24 µM
[4]; [8]
  CC50: > 100 µM
[4]; read-out: pTGI (converted)
  TGI: 31.6 µM
SF-295; read-out: GI50
  GI50: 89 nM
SF-295; read-out: pGI50 (converted)
  GI50: 89.1 nM
SF-295; [8]
  CC50: 3.16 µM
SF-295; read-out: pTGI (converted)
  TGI: 427 nM
HOP-62
  GI50: 631 nM
HOP-62; [8]
  CC50: > 100 µM
HOP-62; read-out: pTGI (converted)
  TGI: 7.08 µM
BT-549
  GI50: 21.4 nM
BT-549; [8]
  CC50: 57.5 µM
BT-549; read-out: pTGI (converted)
  TGI: 5.37 µM
[5]; HCT-15
  GI50: 832 nM
[5]; HCT-15, read-out: pLC50 (the source's name) (converted)
  CC50: > 100 µM
[5]; HCT-15, read-out: pTGI (converted)
  TGI: 38 µM
SNB-75
  GI50: 10 nM
SNB-75; [8]
  CC50: 56.2 µM
SNB-75; read-out: pTGI (converted)
  TGI: 851 nM
[6]; OVCAR-8
  GI50: 4.79 µM
[6]; OVCAR-8, read-out: pLC50 (the source's name) (converted)
  CC50: > 100 µM
[6]; OVCAR-8, read-out: pTGI (converted)
  TGI: 42.7 µM
NCI-H322M
  GI50: 7.08 µM
NCI-H322M; [8]
  CC50: 95.5 µM
NCI-H322M; read-out: pTGI (converted)
  TGI: 33.9 µM
[7]; UACC-62
  GI50: 617 nM
[7]; UACC-62, read-out: pLC50 (the source's name) (converted)
  CC50: 33.9 µM
[7]; UACC-62, read-out: pTGI (converted)
  TGI: 6.46 µM
KM12
  GI50: 447 nM
KM12; [8]
  CC50: 7.76 µM
KM12; read-out: pTGI (converted)
  TGI: 1950 nM
NCI-H23
  GI50: 1320 nM
NCI-H23; [8]
  CC50: 41.7 µM
NCI-H23; read-out: pTGI (converted)
  TGI: 7.59 µM
MDA-MB-231
  GI50: 1700 nM
  LC50: > 100 µM
MDA-MB-231; read-out: pTGI (converted)
  TGI: 32.4 µM
NCI-H226
  GI50: 19.5 µM
NCI-H226; [8]
  CC50: > 100 µM
NCI-H226; read-out: pTGI (converted)
  TGI: 75.9 µM
K562
  GI50: 263 nM
K562; [8]
  CC50: > 100 µM
K562; read-out: pTGI (converted)
  TGI: 47.9 µM
ACHN
  GI50: 2140 nM
  LC50 (concentration killing 50% of cells): > 100 µM
ACHN; read-out: pTGI (converted)
  TGI: 30.9 µM
SR
  GI50: 123 nM
SR; [8]
  CC50: > 100 µM
SR; read-out: pTGI (converted)
  TGI: 21.4 µM
A549
  GI50: 1000 nM
A549; [8]
  CC50: 55 µM
A549; read-out: pTGI (converted)
  TGI: 8.32 µM
HCT-116
  GI50: 617 nM
HCT-116; [8]
  CC50: 8.13 µM
HCT-116; read-out: pTGI (converted)
  TGI: 2450 nM
HT-29
  GI50: 1170 nM
HT-29; [8]
  CC50: 45.7 µM
HT-29; read-out: pTGI (converted)
  TGI: 4.17 µM
HL-60(TB)
  GI50: 43.6 nM
HL-60(TB); [8]
  CC50: > 100 µM
HL-60(TB); read-out: pTGI (converted)
  TGI: 4.79 µM
RXF 393
  GI50: 10 nM
  LC50: 389 nM
RXF 393; read-out: pTGI (converted)
  TGI: 24.6 nM
IGROV-1
  GI50: 2510 nM
IGROV-1; [8]
  CC50: 97.7 µM
IGROV-1; read-out: pTGI (converted)
  TGI: 22.9 µM
